Key:
Assay type in all cases: functional
Cavia porcellus = species on record: Cavia porcellus; assay: Inhibition of electrically stimulated contractions of guinea pig ileum segments.; conditions: read-out: ED50 (the source's name)
How it was run: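 Ileum segments (4 cm, taken ≥10 cm from cecum) from adult guinea pigs (300-400 g), 1 g initial load, Krebs-bicarbonate at 37 °C, gassed 95% O2/5% CO2. Coaxial stimulation at 0.5-ms pulses, 0.1 Hz, 5-25 V, with isometric recording. Drug was added cumulatively to maximal effect and expressed as % of the 5-min pre-drug response. ED50 was assessed graphically.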

Rattus norvegicus [1] = species on record: Rattus norvegicus; assay: Concentration giving 50% relaxation of the 30 mM KCL-induced contraction of rat aorta rings; conditions: read-out: ED50 (the source's name)
How it was run: (§1)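 Endothelium-denuded aortic rings (3-4 mm) from fed Wistar rats (250-300 g), held at 1 g tension in Krebs-bicarbonate at 37 °C under O2/CO2 (95/5), isometric recording. After 60 min equilibration, contracted with 30 or 80 mM KCl as specified. At plateau, drug was added cumulatively to maximal relaxation or 1 mM. Glibenclamide (1 or 10 µM) was present throughout where stated. ED50 was read graphically as 50% inhibition of the KCl plateau.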

Rattus norvegicus [2] = species on record: Rattus norvegicus; assay: Effect on contractile activity of 30 mM potassium-Depolarized rat aorta incubated in the absence of Glibenclamide; conditions: read-out: ED50 (the source's name); how it was run: as §1
Rattus norvegicus [3] = species on record: Rattus norvegicus; assay: Effect on contractile activity of 30 mM potassium-Depolarized rat aorta incubated in the presence of 1 uM Glibenclamide; conditions: read-out: ED50 (the source's name); how it was run: as §1
Rattus norvegicus [4] = species on record: Rattus norvegicus; assay: Effect on contractile activity of 80 mM potassium-Depolarized rat aorta; conditions: read-out: ED50 (the source's name); how it was run: as §1
Rattus norvegicus [5] = species on record: Rattus norvegicus; assay: Effect on Insulin secretion from rat pancreatic islets (RIS) in the presence of 16.7 mM glucose at 10 uM
How it was run: (§2)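 Collagenase-isolated islets from fed Wistar rats (180-220 g), in groups of 10. Preincubated 30 min at 37 °C in bicarbonate salt medium with 2.8 mM glucose and 0.5% albumin under O2/CO2. Then incubated 90 min at 37 °C with 16.7 mM glucose plus drug. Insulin was measured by radioimmunoassay against a rat insulin standard and reported as % residual release.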

Rattus norvegicus [6] = species on record: Rattus norvegicus; assay: Insulin secretion from rat pancreatic islets (RIS) in the presence of 16.7 mM glucose at 50 uM; how it was run: as §2
Rattus norvegicus [7] = species on record: Rattus norvegicus; assay: Effect on Oxytocin-Induced contractions of rat uterus at 10 uM
How it was run: (§3)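 Uterine horns from fed Wistar rats (150-200 g) primed the day before with im diethylstilboestrol dipropionate (0.1 mL/100 g of 1 mg/mL oily solution). Horns were superfused with Tyrode at 37 °C under O2/CO2 (95/5). 20 mU oxytocin was injected at 10-min intervals until contractions (AUC) were constant, then repeated ≥3 times per drug concentration. Response is given as % of the drug-free oxytocin contraction.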

Rattus norvegicus [8] = species on record: Rattus norvegicus; assay: Effect on Oxytocin-Induced contractions of rat uterus at 100 uM; how it was run: as §3
Rattus norvegicus [9] = species on record: Rattus norvegicus; assay: Effect on Oxytocin-Induced contractions of rat uterus at 50 uM; how it was run: as §3
Rattus norvegicus [10] = species on record: Rattus norvegicus; assay: Effect on contractile activity of 30 mM potassium-Depolarized rat aorta incubated in the presence of 10 uM Glibenclamide; conditions: read-out: ED50 (the source's name); how it was run: as §1
Rattus norvegicus [11] = species on record: Rattus norvegicus; assay: Compound is evaluated for the effect on Oxytocin-Induced contractions of rat uterus at 10 uM; how it was run: as §3
Rattus norvegicus [12] = species on record: Rattus norvegicus; assay: Compound is evaluated for the effect on Oxytocin-Induced contractions of rat uterus at 100 uM; how it was run: as §3
Rattus norvegicus [13] = species on record: Rattus norvegicus; assay: Compound is evaluated for the effect on Oxytocin-Induced contractions of rat uterus at 50 uM; how it was run: as §3
Rattus norvegicus [14] = species on record: Rattus norvegicus; assay: Effect on Oxytocin-Induced contractions of rat uterus at concentrations 10 uM; how it was run: as §3
Rattus norvegicus [15] = species on record: Rattus norvegicus; assay: Effect on Oxytocin-Induced contractions of rat uterus at concentrations 100 uM; how it was run: as §3
Rattus norvegicus [16] = species on record: Rattus norvegicus; assay: Effect on Oxytocin-Induced contractions of rat uterus at concentrations 50 uM; how it was run: as §3

Row | SMILES | EC50 (Cavia porcellus) [µM] | EC50 (Rattus norvegicus [1]) [µM] | RIS (Rattus norvegicus [6]) [%] | further results
1 | C[C@@H](NC1=NS(=O)(=O)c2cc(Cl)cnc2N1)C1CCCCC1 | 13.6 | 3.5 | 6.7 | EC50 (Rattus norvegicus [2]): 3.7 µM; EC50 (Rattus norvegicus [3]): 5 µM; EC50 (Rattus norvegicus [4]): 12.3 µM; RIS (Rattus norvegicus [5]): 71.3%; Contraction (Rattus norvegicus [7]): 70.6%; Contraction (Rattus norvegicus [8]): 22.9%; Contraction (Rattus norvegicus [9]): 50.9%; EC50 (Rattus norvegicus [10]): 8.6 µM
2 | O=S1(=O)N=C(NCc2ccccc2)Nc2ncccc21 | > 300 | 21.9 | 86.2 | –
3 | C[C@@H](NC1=NS(=O)(=O)c2cc(Cl)cnc2N1)c1ccccc1 | – | 38.8 | 52.3 | Contraction (Rattus norvegicus [7]): 88.4%; Contraction (Rattus norvegicus [8]): 32.6%; Contraction (Rattus norvegicus [9]): 59.4%
4 | C[C@H](NC1=NS(=O)(=O)c2cccnc2N1)c1ccccc1 | > 300 | 9.9 | 73.3 | –
5 | CC(C)C(C)NC1=NS(=O)(=O)c2cc(Cl)cnc2N1 (stereo unspecified) | > 300 | 10.6 | 59.3 | EC50 (Rattus norvegicus [2]): 8.2 µM; EC50 (Rattus norvegicus [3]): 34.1 µM; EC50 (Rattus norvegicus [4]): 49.3 µM; EC50 (Rattus norvegicus [10]): 45.1 µM
6 | C[C@H](NC1=NS(=O)(=O)c2cc(Cl)cnc2N1)c1ccccc1 | – | 21.2 | 45.9 | Contraction (Rattus norvegicus [7]): 91%; Contraction (Rattus norvegicus [8]): 41.1%; Contraction (Rattus norvegicus [9]): 79.3%
7 | CC(N/C(=N\C#N)Nc1ccncc1)C(C)(C)C (stereo unspecified) [PINACIDIL ANHYDROUS] | 9.2 | 0.5 | 92.1 | EC50 (Rattus norvegicus [2]): 0.2 µM; EC50 (Rattus norvegicus [3]): 10.4 µM; EC50 (Rattus norvegicus [4]): 16 µM; RIS (Rattus norvegicus [5]): 96%; Contraction (Rattus norvegicus [11]): 58.1%; Contraction (Rattus norvegicus [12]): 38.1%; Contraction (Rattus norvegicus [13]): 35.5%; EC50 (Rattus norvegicus [10]): 42.5 µM
8 | CC1=NS(=O)(=O)c2cc(Cl)cnc2N1 | – | > 300 | 87.4 | –
9 | CC(NC1=NS(=O)(=O)c2cccnc2N1)C(C)(C)C (stereo unspecified) | > 300 | 7.5 | 98.9 | EC50 (Rattus norvegicus [2]): 10.1 µM; EC50 (Rattus norvegicus [3]): 65.2 µM; EC50 (Rattus norvegicus [4]): > 300 µM; Contraction (Rattus norvegicus [14]): 93.8%; Contraction (Rattus norvegicus [15]): 57.5%; Contraction (Rattus norvegicus [16]): 68%; EC50 (Rattus norvegicus [10]): 107 µM
10 | C[C@H](NC1=NS(=O)(=O)c2cc(Cl)cnc2N1)C1CCCCC1 | 20.4 | 3.8 | 11.8 | RIS (Rattus norvegicus [5]): 71.9%; Contraction (Rattus norvegicus [7]): 84.9%; Contraction (Rattus norvegicus [8]): 43.7%; Contraction (Rattus norvegicus [9]): 71.4%
11 | C[C@H](NC1=NS(=O)(=O)c2cccnc2N1)C1CCCCC1 | > 300 | 25.2 | 76.2 | –
12 | CC(C)C(C)NC1=NS(=O)(=O)c2cnccc2N1 (stereo unspecified) | > 300 | 154 | 7.1 | RIS (Rattus norvegicus [5]): 26.8%
13 | CCC(C)NC1=NS(=O)(=O)c2cc(Cl)cnc2N1 (stereo unspecified) | – | 20 | 62.7 | –
14 | CC(C)C(C)NC1=NS(=O)(=O)c2cccnc2N1 (stereo unspecified) | > 300 | 27.1 | 87.9 | EC50 (Rattus norvegicus [2]): 27.1 µM; EC50 (Rattus norvegicus [4]): > 300 µM
15 | O=S1(=O)N=C(NCC2CCCCC2)Nc2ncccc21 | 145 | 45.7 | 94.2 | –
16 | CC(Cc1ccc(O)cc1)NCC(O)c1cc(O)cc(O)c1 (stereo unspecified) [FENOTEROL] | – | – | – | Contraction (Rattus norvegicus [14]): 38.4%; Contraction (Rattus norvegicus [15]): 35.5%; Contraction (Rattus norvegicus [16]): 36.3%
17 | O=S1(=O)NC(NCc2ccccc2)=Nc2ncc(Cl)cc21 | – | 43.6 | 74.1 | Contraction (Rattus norvegicus [7]): 108.2%; Contraction (Rattus norvegicus [8]): 71.9%; Contraction (Rattus norvegicus [9]): 98.9%
18 | CC(C)NC1=NS(=O)(=O)c2cc(Cl)cnc2N1 | > 300 | 14.6 | 74.4 | –
19 | CC(C)NC1=NS(=O)(=O)c2cccnc2N1 | > 300 | 132 | 78.7 | –
20 | CCC(C)NC1=NS(=O)(=O)c2cccnc2N1 (stereo unspecified) | – | 50.9 | 85.9 | –
21 | C[C@@H](NC1=NS(=O)(=O)c2cccnc2N1)c1ccccc1 | > 300 | 65.2 | 71.6 | –
22 | CC(NC1=NS(=O)(=O)c2cc(Cl)cnc2N1)C(C)(C)C (stereo unspecified) | > 300 | 2.3 | 41.5 | EC50 (Rattus norvegicus [2]): 1.6 µM; EC50 (Rattus norvegicus [3]): 22.6 µM; EC50 (Rattus norvegicus [4]): 33 µM; Contraction (Rattus norvegicus [11]): 97.6%; Contraction (Rattus norvegicus [12]): 51%; Contraction (Rattus norvegicus [13]): 67.9%; EC50 (Rattus norvegicus [10]): 33.9 µM
23 | O=S1(=O)NC(NCC2CCCCC2)=Nc2ncc(Cl)cc21 | 17.4 | 38.2 | 57.7 | RIS (Rattus norvegicus [5]): 76.8%; Contraction (Rattus norvegicus [7]): 96.3%; Contraction (Rattus norvegicus [8]): 90.4%; Contraction (Rattus norvegicus [9]): 95.1%
24 | C[C@@H](NC1=NS(=O)(=O)c2cccnc2N1)C1CCCCC1 | > 300 | 29.2 | 79.9 | –
25 | CC1=Nc2ccc(Cl)cc2S(=O)(=O)N1 [DIAZOXIDE] | > 300 | 19.3 | 28.8 | EC50 (Rattus norvegicus [2]): 19.5 µM; EC50 (Rattus norvegicus [3]): 85.8 µM; EC50 (Rattus norvegicus [4]): > 300 µM; RIS (Rattus norvegicus [5]): 70%; Contraction (Rattus norvegicus [11]): 93.8%; Contraction (Rattus norvegicus [12]): 67.7%; Contraction (Rattus norvegicus [13]): 76.3%; EC50 (Rattus norvegicus [10]): 163 µM

From ChEMBL document CHEMBL1133004, “3-Alkylamino-4H-pyrido[2,3-e]-1,2,4-thiadiazine 1,1-dioxides structurally related to diazoxide and pinacidil as potassium channel openers acting on vascular smooth muscle cells: design, synthesis, and pharmacological evaluation” (2000)
